# Screening data as filed in PubChem.
# Only some compounds are listed: those with a hit (about 3.4% of all), similar ones and a draw of the others.
# IMP-1 inh = IMP-1 metallo-beta-lactamase inhibitors, primary screen, biochemical, epi-absorbance readout, Pseudomonas aeruginosa enzyme. purified IMP-1, nitrocefin hydrolysis, epi-absorbance fluorescence. inhibition, % at 5.6 µM. 0.45% of 290,000 active;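 active means inhibition above the mean plus 3 SD of all compounds in the same screening run, cut at about 4.5% in these data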;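 further: 0% = IMP-1 with DMSO and 100% = DMSO wells lacking enzyme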
#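 System: purified IMP-1 / Input: IMP-1 dispensed at 0.2 nM / Medium: 50 mM HEPES pH 7.1, 50 µM ZnSO4, 0.05% Brij 35 / Timing: 15 min enzyme–compound preincubation, then 25 min nitrocefin reaction, 25 °C / Technique: plate fluorescence quenching by hydrolysis product, ex 480/em 530 nm / Repeats: singlicate testing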
# MEKK2mut PB1 HTS = MEK5 binding signal on mutant MEKK2 PB1, primary screen, biochemical, multiplex bead flow cytometry, Alexa488-MEK5. Alexa488-MEK5 binding to MEKK2 mutant. percent response, % at 10 µM. 0.35% of 290,000 active; in the data active means percent response above about 24%, passing the limit was not always enough
# MEKK3 PB1 HTS = modulators of MEKK3-MEK5 PB1 binding, primary screen, biochemical, wildtype MEKK3, multiplex bead flow cytometry, Alexa488-MEK5; Mitogen-activated protein kinase kinase kinase 3 (Homo sapiens), Q99759; bead-based flow cytometry, Alexa488-MEK5 binding to MEKK3; actives lie on both sides; 0 = blocked by unlabeled MEK5, 100 = vehicle; binding response (% of control), % at 10 µM; 1.4% of 290,000 active; AID 1529, 2009;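 active means binding response more than 3 SD above or below the average of its plate-row segment, actives on both sides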;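 further: Alexa488 bead fluorescence after subtracting the streptavidin-only scavenger bead signal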
# Target sequence (Q99759 whole entry, looked up): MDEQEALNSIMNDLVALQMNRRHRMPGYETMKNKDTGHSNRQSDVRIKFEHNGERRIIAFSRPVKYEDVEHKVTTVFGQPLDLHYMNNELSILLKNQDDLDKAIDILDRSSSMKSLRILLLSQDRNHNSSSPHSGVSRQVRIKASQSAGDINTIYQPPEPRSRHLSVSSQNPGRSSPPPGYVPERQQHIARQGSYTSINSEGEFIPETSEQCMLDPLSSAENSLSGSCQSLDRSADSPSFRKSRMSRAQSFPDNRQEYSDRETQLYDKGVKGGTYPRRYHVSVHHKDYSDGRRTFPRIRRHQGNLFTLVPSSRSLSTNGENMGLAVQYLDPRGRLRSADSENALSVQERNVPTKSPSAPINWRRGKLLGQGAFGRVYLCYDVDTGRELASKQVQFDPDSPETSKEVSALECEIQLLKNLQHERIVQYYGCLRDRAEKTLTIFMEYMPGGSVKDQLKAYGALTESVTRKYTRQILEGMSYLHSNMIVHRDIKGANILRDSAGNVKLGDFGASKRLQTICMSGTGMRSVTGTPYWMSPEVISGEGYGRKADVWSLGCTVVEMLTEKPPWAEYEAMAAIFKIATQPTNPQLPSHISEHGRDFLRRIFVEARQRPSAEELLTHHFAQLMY
# MEKK2wt PB1 HTS = modulators of MEK5 binding to wildtype MEKK2, primary screen, biochemical, multiplex bead flow cytometry, Alexa488-MEK5; Mitogen-activated protein kinase kinase kinase 2 (Homo sapiens), Q9Y2U5; Alexa488-MEK5 binding to MEKK2 WT; actives lie on both sides; binding response (% of control), % at 10 µM; 1.1% of 290,000 active; AID 1531, 2009; in the data active means binding response below about 67% or above about 130%
# VIM-2 inhibitor = VIM-2 metallo-beta-lactamase inhibitors, primary screen, biochemical, epi-absorbance readout, Pseudomonas aeruginosa enzyme | purified VIM-2, nitrocefin hydrolysis, epi-absorbance fluorescence | inhibition, % at 5.6 µM | 0.89% of 290,000 active | AID 1527, 2009;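 active means inhibition above the mean of all tested compounds plus 3 SD, cutoff set per screening run, cut at about 7.5% in these data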;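 further: red hydrolysis product quenches plate fluorescence so inhibitors raise well fluorescence; 0% = enzyme with DMSO and 100% = DMSO without enzyme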
# * = called active by the depositor; x = no result shown; [ ] = dose if it differs, or a comment.
SMILES,IMP-1 inh,MEKK2mut PB1 HTS,MEKK3 PB1 HTS,MEKK2wt PB1 HTS,VIM-2 inhibitor
CCc1c(C)c(C#N)c2nc3ccccc3n2c1NCCN(C)C,-3,2,101,99,6
COc1ccc(C(Cl)=C(c2ccc(OC)cc2)c2ccc(OC)cc2)cc1,12*,4,84,101,0
CC1CC(C)CN(C(=O)C2CCN(S(=O)(=O)c3c(Cl)cccc3Cl)CC2)C1 (stereo not drawn),-4,7,99,98,-1
O=[N+]([O-])c1cc(S(=O)(=O)N2CCCC2)ccc1NCCc1ccccc1,-1,-1,97,96,-3
COc1ccc(CCNc2nc(-c3sc(N)nc3C)cs2)cc1OC,0,-1,101,102,0
C=CCCC(=O)Nc1nc(C)c(-c2csc(Nc3cc(Cl)ccc3OC)n2)s1,6.2*,4,107,109,0
CC1=CC2=NC(=O)/C(=C\c3cc(C)n(-c4cccc(Cl)c4)c3C)C(=N)N2O1,-3,-1,101,94,-2
O=C(O)c1ccccc1OCc1ccccc1Br,1,-7,97,91,9.1*
COc1cc(N)ccc1NC(=O)c1cc2ccccc2o1,7.5*,-2,103,102,2
COc1cc(NC(=O)C/C(C)=N/NC(=O)Cc2ccc(Cl)cc2)c(OC)cc1Cl,-2,34,107,117,-4
CC(=O)N1CCN(C(c2ccccc2)c2ccccc2)CC1,1,-5,76,83,0
O=C(CSC(=S)N1CCOCC1)Nc1ncc2c(n1)CCCC2=O,-3,-1,98,99,-2
COC(=O)c1ccccc1NC(=O)C/C(C)=N/NC(=O)Cc1ccc(Cl)cc1,0,-11,6.0*[inhibitor],12*[inhibitor],2
Cc1ccc2occ(/C=N/NC(=O)c3ccccc3Br)c(=O)c2c1,5.2*,-4,100,93,-6
O=C(O)[C@H](Cc1ccccc1)N1C(=O)c2c(Cl)c(Cl)c(Cl)c(Cl)c2C1=O,-1,-6,100,89,8.5*
C[C@@H](C(=O)N1CCN(C(=O)OC(C)(C)C)CC1)n1cc(-c2cn([C@@H](C)C(=O)N3CCN(C(=O)OC(C)(C)C)CC3)nn2)nn1,x,4,89,4.0*,x
COc1ccc(-n2ccsc2=S)cc1,-4,7,108,108,-2
CCCCn1c(CCn2nc(C)c(Br)c2C)n[nH]c1=S,1,8,99,101,8.1*
CN(C)S(=O)(=O)c1cccc(NC(=S)Nc2cccc3cnccc23)c1,1,-4,91,90,12*
Cc1cccc(NC(=O)c2nc[nH]c2C(=O)N[C@@H](CCCCNC(=O)OC(C)(C)C)C(=O)OC(C)(C)C)c1,x,-18,87,83,x
c1ccc(COc2ccc(CNCc3cccs3)cc2)cc1,-2,6,108,121,1
O=C1CCCc2sc3c(c2N1)CCCCC3,-5,-4,99,97,-5
O=C(CSc1nc2ccsc2c(=O)n1CC1CCC(C(=O)O)CC1)c1ccc(Cl)cc1 (stereo not drawn),14*,-12,63,73,-1
COC(=O)c1ccc(S(=O)(=O)N2CCCN(Cc3ccccc3)CC2)n1C,-3,5,102,101,-2
Cc1c(OCC(=O)N2C[C@H]3C[C@@H](C2)c2cccc(=O)n2C3)ccc2c3c(c(=O)oc12)CCC3,-2,-1,99,98,12*
SMILES,IMP-1 inh,MEKK2mut PB1 HTS,MEKK3 PB1 HTS,MEKK2wt PB1 HTS,VIM-2 inhibitor
Cc1nc(NCC(c2ccccc2)N(C)C)c2c(C)c(C)sc2n1 (stereo not drawn),-5,3,100,103,7.8*
CCOCc1nnc(NC(=O)CS(=O)(=O)c2ccc(C)cc2)s1,-3,-10,80*[inhibitor],77,-2
CC1(C)CC(NC(=O)C2CCCCC2)CC(C)(C)N1,-3,11,108,102,-2
Cc1ccc(CC2C(=O)N(c3ncccn3)C(=O)C2C)cc1 (stereo not drawn),4.9*,1,104,106,1
CC(C)(C)C(=O)Nc1nnc(SCc2ccc(F)cc2)s1,-2,-1,100,98,-4
CCNC(=O)C1Cc2cc(S(=O)(=O)N3CCCC3)ccc2N1C(C)=O (stereo not drawn),-2,1,97,101,-1
Cc1c(CCC(=O)O)c(=O)oc2c(C)c3occ(-c4ccc(Cl)cc4)c3cc12,5.3*,-2,105,101,7
CCCN1C(=O)S/C(=C\c2ccc(N3CCOCC3)o2)C1=O,5.9*,-10,94,88,-4
N#C/C(=C/c1cn(-c2ccccc2)nc1-c1cccc(OCc2ccc(F)cc2)c1)C(=O)NCCCn1ccnc1,-5,3,172*,131,-3
CCc1ccccc1S(=O)(=O)Cc1ccc(C(=O)NC2CCCC2)o1,-1,4,99,103,-4
CCOc1cccc2sc(N(CCCN(C)C)C(=O)c3ccc(S(=O)(=O)N(CC)Cc4ccccc4)cc3)nc12,0,54*,113,227*,-1
Cc1ccc(NC(=O)CC(C)N2CCCC2)cc1 (stereo not drawn),-3,6,102,108,-3
Cc1ccc(S(=O)(=O)NCc2ccc(C(=O)N3CCCC3)cc2)cc1,-6,-3,88,91,-1
C/C=C/c1ccc(OCCOc2cc(C=O)ccc2OC)c(OC)c1,-1,13,104,107,-1
O=C(COc1ccc2c3c(c(=O)oc2c1)CCCC3)NCCCN1CCOCC1,-1,4,99,100,11*
COc1cccc2c(=O)c(SC(F)(F)C(F)C(F)(F)F)c(C)[nH]c12 (stereo not drawn),-6,0,103,104,-4
COC(=O)c1cc(NC(=O)c2cccc(C(F)(F)F)c2)c(=O)oc1C,-4,1,110,103,-1
COC(=O)CNC(=O)C(Cc1c[nH]c2ccccc12)NC(=O)Oc1ccccc1 (stereo not drawn),0,-9,83,83,-2
O=C(COc1cc2oc(=O)c3c(c2cc1Cl)CCC3)N1C[C@H]2C[C@@H](C1)c1cccc(=O)n1C2,0,2,102,110,11*
COC(=O)NNC(=O)/C=C/c1ccccc1,-2,3,107,106,-2
O=C(Nc1ccc(Cl)cc1)c1cccnc1N1CCCCC1,20*,6,105,105,0
O=C(CNC(=O)c1ccccc1)N/N=C/c1cccs1,-1,-4,109,101,-3
